High-throughput results deposited in PubChem by Broad Institute.
GSIS activator = primary screen for activators of insulin secretion dependent on glucose, INS-1E cells, GLuc reporter luminescence. AID 743287. INS-1E GLuc reporter insulin secretion, 2-3 h. activation, % at 16.6 µM. 370,000 compounds, 0.61% hits;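 active = lowest replicate activation of at least 40%, so every replicate reaches that level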
dFosB act = mouse delta FosB homodimer activation | P13346 | purified delta FosB, TAMRA-CDK5 oligo fluorescence polarization; percent of positive-control signal above neutral wells | activation, % at 25 µM | 340,000 compounds, 0.99% hits | AID 493131;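 active = mean activation above about 17%, with every replicate also reaching it, limit read from the data, passing the limit was not always enough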
Cneo AK release = causes C. neoformans cell lysis; AID 651654; 360,000 compounds, 0.2% hits; lysis activity, % at 15 µM; adenylate kinase release luminescence, 4 h; normalised: neutral wells 0, clomiphene wells 100;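 active = mean lysis activity across replicates of at least 80%, whatever share of replicates individually reach that level; inactive = mean lysis activity below 80%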
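Assay system: Cryptococcus neoformans yeast cells / Dosing: single-point compound dose / Timing: 4 h at 37 °C static, read 1 h later / Measured by: luminescence of released adenylate kinase using an AK detection reagent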
HIV Env fusion = inhibitors of HIV Env-mediated cell fusion; HeLa-JRFL Env/CEM21 cell fusion, luciferase; AID 651610; 360,000 compounds, 1.1% hits; inhibition, % at 12.3 µM;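 active = mean replicate inhibition score of at least 50 and every replicate individually at or above 50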
miR-122 sensor = blocks miR-122 activity in Huh7 sensor cells; activation (reporter increase), % at 12.5 µM; AID 602342; Huh7 miR-122 Renilla luciferase sensor, 48 h; neutral wells = 0, positive control = 100; 340,000 compounds, 0.3% hits;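 active = mean replicate activation score at least 90 and every replicate individually at or above 90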;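 also: higher luciferase means less miR-122 activity so hits act as miR-122 inhibitors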
Rtt109 HAT inh = blocks Candida albicans Rtt109/Vps75 acetyltransferase activity. 330,000 compounds, 0.16% hits. purified Rtt109/Vps75, ThioGlo CoA-SH fluorescence, 4 h. Q5AAJ8. inhibition, % at 34.9 µM;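 active = inhibition of at least 50% in every replicate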
Target sequence (Q5AAJ8 whole entry, looked up): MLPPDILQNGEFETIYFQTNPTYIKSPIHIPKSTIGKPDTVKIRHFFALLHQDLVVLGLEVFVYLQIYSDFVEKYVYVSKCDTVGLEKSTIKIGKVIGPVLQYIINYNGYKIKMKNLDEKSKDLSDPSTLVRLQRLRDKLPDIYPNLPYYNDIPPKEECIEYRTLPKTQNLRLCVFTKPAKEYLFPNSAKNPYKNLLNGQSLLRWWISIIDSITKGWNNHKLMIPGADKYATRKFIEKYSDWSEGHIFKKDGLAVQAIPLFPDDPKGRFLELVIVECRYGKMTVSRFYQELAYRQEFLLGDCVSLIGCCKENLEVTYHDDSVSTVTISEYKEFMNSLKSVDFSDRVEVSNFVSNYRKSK
Of the large screens only hits and unclear results are named; the others gave an inactive call; [ ] = remark or other dose. This is a sample that favours compounds with a hit; in the whole collection about 2.4% have one here.

Clc1ccc(CNc2nc(N3CCOCC3)nc(N3CCOCC3)n2)cc1	miR-122 sensor 128.8 (no result: GSIS activator)
CC(C)NC(=O)Nc1ccc2c(c1)C(=O)N([C@@H](C)CO)C[C@@H](C)[C@H](CN(C)C(=O)Nc1ccc(C(F)(F)F)cc1)OCCCC[C@H](C)O2	none (no result: dFosB act, Rtt109 HAT inh)
CO[C@@H](CN(C)S(=O)(=O)c1ccc(Cl)cc1)[C@@H](C)CN([C@@H](C)CO)S(=O)(=O)c1cccc(Cl)c1	none (no result: dFosB act, miR-122 sensor, Rtt109 HAT inh)
COc1ccc(CCNC(=O)CCCCCNc2nc(=S)[nH]c3ccccc23)cc1OC	none
O=C(C[C@H]1C=C[C@@H](NC(=O)C2CCOCC2)[C@H](CO)O1)NCc1ccccc1Cl	none (no result: dFosB act, Cneo AK release, HIV Env fusion, miR-122 sensor, Rtt109 HAT inh)
CC1=C(C(=O)Nc2ccccc2)C(c2ccc(C)cc2)N=C(Nc2nc3ccccc3o2)N1 (stereo not given)	dFosB act 42 (no result: HIV Env fusion)
O=C(C[C@@H]1C/C=C/CC[C@H](Cc2ccc(F)cc2)C(=O)O[C@H](c2ccccc2)CNC1=O)NCCO	HIV Env fusion 66.9 (no result: miR-122 sensor)
COc1ccc(-c2ocnc2C(=O)Nc2ccc(N3CCOCC3)cc2N2CCOCC2)cc1OC	GSIS activator 85.0
CN(C)CCOc1ccc(-c2c(-c3ccccc3)sc3ccccc23)cc1	GSIS activator 446
COc1ccc(NC(=O)N(C)C[C@@H]2OCc3ccccc3-c3c(n(C)c4ccccc34)C(=O)N([C@H](C)CO)C[C@@H]2C)cc1	none (no result: dFosB act, Cneo AK release, miR-122 sensor, Rtt109 HAT inh)
COc1ccc(OC)c(NC(=O)c2ccc(OCC(=O)N3CCOCC3)c(OC)c2)c1	none (no result: HIV Env fusion)
CCOc1cc(N2CCOCC2)c(OCC)cc1NC(=O)COC(=O)CCOc1ccc(C(C)(C)C)cc1	none
CCOC(=O)N1CCN(S(=O)(=O)c2ccc(C(=O)NNc3nc4c(C)cccc4s3)cc2)CC1	HIV Env fusion 60 (no result: GSIS activator)
C[C@H](NC(=O)C[C@H]1CC[C@@H](NC(=O)C2CCC2)[C@H](CO)O1)c1ccccc1	none (no result: dFosB act, miR-122 sensor, Rtt109 HAT inh)
FC(F)Oc1ccc(/C=N/NC(=S)Nc2cc(C(F)(F)F)ccc2Cl)cc1	GSIS activator 111 (no result: miR-122 sensor)
COc1ccc(Nc2nc(NCc3cccs3)nc3ccsc23)cc1OC	GSIS activator 48 (no result: dFosB act, Rtt109 HAT inh)
COc1cccc(NC(=O)Nc2ccc3c(c2)OC[C@H](C)NC[C@H](C)[C@@H](OC)CN(C)C3=O)c1	none (no result: dFosB act, Cneo AK release, HIV Env fusion, miR-122 sensor, Rtt109 HAT inh)
C[C@@H]1CN([C@H](C)CO)C(=O)c2cc(C3=CCCC3)cnc2O[C@H]1CN(C)C(=O)C1CC1	none (no result: dFosB act, Cneo AK release, Rtt109 HAT inh)
CC=Cc1ccc2n(c1=O)C[C@@H]1[C@@H](CO)[C@H](C(=O)Nc3ccccc3)N(CC3CCCC3)[C@H]21 (mixture of isomers)	none (no result: dFosB act, miR-122 sensor, Rtt109 HAT inh)
N=C1C(c2nc3ccccc3s2)=C(O)CN1NC(=O)c1ccccc1[N+](=O)[O-]	none (no result: Cneo AK release, miR-122 sensor)
CC(=O)Nc1ccc(/C=C(\C#N)S(=O)(=O)c2ccc(C)cc2)cc1	GSIS activator 60
COc1ccc(NC(=S)N(CCCN2CCCC2)Cc2cccn2Cc2ccc(Cl)cc2)cc1Cl	dFosB act 48, Rtt109 HAT inh inconclusive
C=C1C(=O)O[C@H]2C[C@H]1[C@@H](OC(C)=O)C/C(C)=C/CC/C(C)=C\CC[C@]2(C)O	HIV Env fusion 81 (no result: GSIS activator)
Cc1noc(C)c1S(=O)(=O)N(C)C[C@@H]1OCCCC[C@H](C)Oc2ccc(NC(=O)Nc3ccc(F)cc3)cc2C(=O)N([C@H](C)CO)C[C@H]1C	none (no result: dFosB act, Rtt109 HAT inh)
CC1(C)CC[C@]2(C(=O)n3ccnc3)CC[C@]3(C)[C@H](C(=O)C=C4[C@@]5(C)C=C(C#N)C(=O)C(C)(C)[C@@H]5CC[C@]43C)[C@@H]2C1	HIV Env fusion 109 (no result: Cneo AK release, miR-122 sensor)
COc1ccc(C[C@H]2CCc3cnnn3COC[C@@H](Cc3ccccc3)NC2=O)cc1	none (no result: dFosB act, miR-122 sensor, Rtt109 HAT inh)
CCOc1ccc(CCNC(=O)COC(=O)COc2ccc(Cl)cc2)cc1OCC	GSIS activator 45 (no result: Cneo AK release, miR-122 sensor)
C[C@@H]1CN([C@@H](C)CO)C(=O)CCCn2cc(nn2)CO[C@@H]1CN(C)Cc1ccc2c(c1)OCO2	Cneo AK release 114 (no result: dFosB act, Rtt109 HAT inh)
CCOc1ccc(CCNC(=O)COC(=O)c2nc3nc(C)cc(C)n3n2)cc1OCC	GSIS activator 45
C[C@@H]1CN([C@H](C)CO)C(=O)c2c(c3ccccc3n2C)-c2ccccc2CO[C@@H]1CN(C)C(=O)[C@H](C)c1ccccc1	none (no result: dFosB act, Cneo AK release, HIV Env fusion, miR-122 sensor, Rtt109 HAT inh)
O=C(Nc1ccc(-c2nnc3n2CCCCC3)cc1)c1cc2ccccc2o1	none (no result: Cneo AK release, miR-122 sensor)
O=C(/C=C\c1ccco1)Nc1nc(-c2ccccc2)cs1	none (no result: GSIS activator, Cneo AK release)
COC(=O)c1sccc1NC(=O)COc1ccc(Cl)cc1Cl	GSIS activator 61.3 (no result: Cneo AK release, miR-122 sensor)
O=C(Nc1cccnc1)c1cc(-c2ccc(Cl)cc2)on1	none (no result: Cneo AK release)
O=C1CC(=O)N(Cc2ccco2)C(=S)N1	Rtt109 HAT inh 76 (no result: GSIS activator, HIV Env fusion)
O=C(NC1CCC1)[C@@H]1[C@@H](CO)[C@@H]2Cn3c(ccc(-c4ccccc4)c3=O)[C@@H]2N1Cc1ccccn1	none (no result: dFosB act, HIV Env fusion, Rtt109 HAT inh)
O=C(C[C@H]1C/C=C\C[C@@H](Cc2ccc(F)cc2)C(=O)O[C@H](c2ccccc2)CNC1=O)NCCO	none (no result: miR-122 sensor)
CC(C)NC(=O)Nc1ccc2c(c1)C(=O)N([C@H](C)CO)C[C@@H](C)[C@H](CN(C)C(=O)Nc1ccc(C(F)(F)F)cc1)OCCCC[C@H](C)O2	HIV Env fusion 75[16.7 µM] (no result: dFosB act, Rtt109 HAT inh)
CC(C)NC(=O)N1CC[C@@H]2[C@@H](CO)N(C)c3ccc(-c4cccc(F)c4)cc3[C@@H]21	Cneo AK release 92, miR-122 sensor inconclusive (no result: dFosB act, HIV Env fusion, Rtt109 HAT inh)
NC(=S)n1[nH]c(-c2ccc([N+](=O)[O-])cc2)c(N=Nc2cccc([N+](=O)[O-])c2)c1=O	HIV Env fusion 63 (no result: Cneo AK release)
Cc1c(Cc2ccc3c(c2)OCO3)sc(NC(=O)c2ccc3ccccc3c2)c1C(N)=O	none (no result: GSIS activator, dFosB act, Rtt109 HAT inh)
